Laboratory results: publication PMC3987113 (Toxicology and applied pharmacology, 2009)
Several values for one entry are separate records, joined by “and”; a condition that tells them apart may be missing. Identical values can stand only once. Entries after “also recorded” stand apart in the source; their conditions may differ. Like-named read-outs stand apart in the source and are kept apart here.

What was measured:
[1] = Body and liver weights, time course study; assay type: in vivo, C57BL/6 mice; conditions: for Liver weight / Relative liver weight / Body weight gain / Terminal body weight: 300 mg/kg PCB153 or 30 μg/kg TCDD, mean ± SD, n=5; for Body weight gain: terminal body weight divided by body weight prior to dosing
[2] = Body and liver weights, 24 h dose-response study; assay type: in vivo, C57BL/6 mice; conditions: for Liver weight / Relative liver weight / Body weight gain / Terminal body weight: 24 h; for Liver weight / Relative liver weight / Terminal body weight: mean ± SD, n=5; for Body weight gain: terminal body weight divided by body weight prior to dosing; for Terminal body weight: single gavage
Outline: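 Immature ovariectomized female C57BL/6 mice, acclimatized 3 days, received a single oral gavage on PND 28 of 1, 3, 10, 30, 100 or 300 mg/kg test compound or sesame oil vehicle (0.1 ml), n=5 per group, sacrificed 24 h later. Compound was dissolved in acetone, diluted in sesame oil and the acetone evaporated under nitrogen. Analysis by ANOVA with Tukey's or Dunnett's post hoc test, p<0.05.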

[3] = Hepatic tissue level quantification by HRGC/HRMS; assay type: in vivo, C57BL/6 mice; conditions: liver
[4] = tested on: liver of immature, ovariectomized C57BL/6 mice; assay: Liver histopathology; assay type: in vivo
hepatic gene expression [5] = assay: Hepatic gene expression, Agilent 4 x 44K microarrays; assay type: in vivo, C57BL/6 mice
hepatic gene expression [6] = assay: QRT-PCR verification of hepatic gene expression; assay type: in vivo, C57BL/6 mice
Cyp2b10 = assay: Dose-response modeling of microarray data; assay type: in vivo, C57BL/6 mice; conditions: C57BL/6, mouse, liver, oral
Cyp2c55 = assay: Dose-response modeling of microarray data; assay type: in vivo, C57BL/6 mice; conditions: C57BL/6, mouse, liver, oral
hepatic gene expression [7] = assay: Dose-response modeling of microarray data; assay type: in vivo, C57BL/6 mice; conditions: Mus musculus, 24 h
[8] = 300 mg/kg PCB153 or 30 μg/kg TCDD
[9] = hepatic mRNA, 300 mg/kg PCB153, maximum fold change, |fold change|≥1.5, P1(t)≥0.985
[10] = hepatic mRNA, 300 mg/kg PCB153, maximum fold change, |fold change|≥1.5, P1(t)≥0.985, 300 mg/kg

## Clc1cc(Cl)c(-c2cc(Cl)c(Cl)cc2Cl)cc1Cl [PCB153, 2,2′,4,4′,5,5′-hexachlorobiphenyl]
[1]; 300 mg/kg PCB153
  Effect on relative liver weight (RLW), time course study: increased (p<0.05) relative liver weight (RLW) at 72 and 168 h
[1]; 4 h
  Liver weight: 0.712 ± 0.048 g
  Relative liver weight: 0.057 ± 0.001
  Body weight gain: 1.0 ± 0.0
[1]; 4 h after single gavage
  Terminal body weight: 12.5 ± 0.8 g
[1]; 12 h
  Liver weight: 0.730 ± 0.075 g
  Relative liver weight: 0.056 ± 0.003
  Body weight gain: 1.0 ± 0.0
[1]; 12 h after single gavage
  Terminal body weight: 13.0 ± 0.6 g
[1]; 24 h
  Liver weight: 0.813 ± 0.137 g
  Relative liver weight: 0.061 ± 0.009
  Body weight gain: 1.1 ± 0.0
[1]; 24 h after single gavage
  Terminal body weight: 13.3 ± 0.9 g
[1]; 72 h
  Liver weight: 1.086 ± 0.135 g
  Relative liver weight: 0.069 ± 0.007
  Body weight gain: 1.1 ± 0.0
[1]; 72 h after single gavage
  Terminal body weight: 15.7 ± 0.7 g
[1]; 168 h
  Liver weight: 1.280 ± 0.074 g
  Relative liver weight: 0.072 ± 0.002
  Body weight gain: 1.4 ± 0.1
[1]; 168 h after single gavage
  Terminal body weight: 17.9 ± 1.2 g
[1]; any of the PCB153 doses or time points
  Effect on body weight gain: No significant decreases in body weight gain
[2]; 1 mg/kg
  Liver weight: 0.850 ± 0.121 g
  Relative liver weight: 0.059 ± 0.002
  Body weight gain: 1.1 ± 0.0
  Terminal body weight: 14.3 ± 1.8 g
[2]; 3 mg/kg
  Liver weight: 0.865 ± 0.119 g
  Relative liver weight: 0.060 ± 0.002
  Body weight gain: 1.1 ± 0.0
  Terminal body weight: 14.4 ± 1.7 g
[2]; 10 mg/kg
  Liver weight: 0.721 ± 0.073 g
  Relative liver weight: 0.056 ± 0.004
  Body weight gain: 1.1 ± 0.1
  Terminal body weight: 12.7 ± 1.1 g
[2]; 30 mg/kg
  Liver weight: 0.836 ± 0.066 g
  Relative liver weight: 0.062 ± 0.001
  Body weight gain: 1.1 ± 0.0
  Terminal body weight: 13.4 ± 1.0 g
[2]; 100 mg/kg
  Liver weight: 0.829 ± 0.071 g
  Relative liver weight: 0.060 ± 0.002
  Body weight gain: 1.1 ± 0.0
  Terminal body weight: 13.8 ± 1.1 g
[2]; 300 mg/kg PCB153, 24 h
  Effect on relative liver weight (RLW), dose-response study: significantly increased RLW at 24 h
[2]; 300 mg/kg
  Liver weight: 0.855 ± 0.152 g
  Relative liver weight: 0.067 ± 0.003
  Body weight gain: 1.1 ± 0.0
  Terminal body weight: 12.7 ± 1.9 g
[3]; 24 h, 1-300 mg/kg, significantly different from controls
  Hepatic PCB153 levels in dose-response study: dose-dependent increase in hepatic levels
[3]; 168 h vs 24 h, single gavage 300 mg/kg PCB153 or 30 μg/kg TCDD
  Decrease of hepatic level after 7 days: ~ 3.3 fold
[4]; 300 mg/kg PCB153
  Hepatocellular hypertrophy, time course study: increasing hypertrophic responses between 24 and 168 h; also recorded: induced hepatocellular hypertrophy between 24 and 168 h
[4]; 300 mg/kg PCB153, 24 h
  Hepatocellular vacuolization, dose-response study: induced the highest levels of hepatocellular vacuolization
[4]; [8]
  Hepatic lipid accumulation, Oil Red O staining: no fatty accumulation
  Necrosis and immune (mixed) cell infiltration in liver: did not elicit immune cell infiltration or necrosis; also recorded: absent; also recorded: did not induce necrosis or immune cell infiltration
[4]; 300 mg/kg PCB153 or 30 μg/kg TCDD, time course
  Hepatic inflammation: almost absent
[4]; 300 mg/kg PCB153 or 30 μg/kg TCDD, Fig. 2 at 168 h
  Hepatocellular vacuolization, time course study: minimal vacuolization and hepatocellular hypertrophy
[4]; PCB153, 24 h
  Hepatocellular hypertrophy, dose-response study: incidences of hypertrophy were not observed
Hepatic gene expression [5]; PCB153 dose-response study
  Induction of CAR/PXR regulated genes Cyp2b10, Cyp3a11, Ces2, Insig2, Abcc3: dose-dependently induced
Hepatic gene expression [5]; [9]
  PCB153 fold change, Abcc3: 1.9 fold
  PCB153 fold change, Acsl3: −3.1 fold
  PCB153 fold change, Agpat4: −1.9 fold
  PCB153 fold change, Akr1b7: 22.1 fold
  PCB153 fold change, Akr1c20: −2.3 fold
  PCB153 fold change, Aox1: 2.9 fold
  PCB153 fold change, Cdca2: 2.8 fold
  PCB153 fold change, Cds2: 1.7 fold
  PCB153 fold change, Ces2: 5.8 fold
  PCB153 fold change, Cyp2b9: 7.6 fold
  PCB153 fold change, Cyp2b10: 27.5 fold
  PCB153 fold change, Cyp2b23: 19.7 fold
  PCB153 fold change, Cyp2c54: 2.4 fold
  PCB153 fold change, Cyp3a25: 3.8 fold
  PCB153 fold change, Dhfr: −2.1 fold
  PCB153 fold change, Elovl6: −3.8 fold
  PCB153 fold change, Fasn: −3.9 fold
  PCB153 fold change, Fmo5: 3.0 fold
  PCB153 fold change, Gadd45a: 2.0 fold
  PCB153 fold change, Gpx2: 1.7 fold
  PCB153 fold change, Gsta2: 4.1 fold
  PCB153 fold change, Gstm4: 4.0 fold
  PCB153 fold change, Gstt3: 1.7 fold
  PCB153 fold change, Hmgcr: −5.3 fold
  PCB153 fold change, Hsd17b2: −2.0 fold
  PCB153 fold change, Insig2: 5.9 fold
  PCB153 fold change, Mad1l1: 2.4 fold
  PCB153 fold change, Myc: 2.9 fold
  PCB153 fold change, Nol3: 4.9 fold
  PCB153 fold change, Pla2g12a: 1.7 fold
  PCB153 fold change, Slc1a4: −2.5 fold
  PCB153 fold change, Slc23a1: 2.3 fold
  PCB153 fold change, Smpd3: 10.8 fold
  PCB153 fold change, Srebf1: −2.4 fold
  PCB153 fold change, Srebf2: −2.1 fold
  PCB153 fold change, Ugdh: 2.5 fold
Hepatic gene expression [5]; [10]
  PCB153 fold change, Cyp2c55: 48 fold and 48.4 fold
  PCB153 fold change, Gadd45b: 10.7 fold
  PCB153 fold change, Zwint: 1.8 fold
Hepatic gene expression [5]; hepatic mRNA, PCB153
  Ccl9 expression: induced expression
  Down-regulation of Acsl3, Srebf1 and Srebf2: −2.1 to −3.1 fold
Hepatic gene expression [6]; 300 mg/kg PCB153 compared to TCDD, Fig. 6A-B
  Induction of AhR-battery genes (Cyp1a1, Cyp1a2, Tiparp): modestly induced
Hepatic gene expression [6]; hepatic mRNA, time course, 30 μg/kg TCDD (Fig. 6A) or 300 mg/kg PCB153 (Fig. 6B)
  Cyp1a2 induction: ~ 1.8 fold
Hepatic gene expression [6]; hepatic mRNA, time course, 300 mg/kg PCB153 or 30 μg/kg TCDD (Fig. 6A-B)
  Elovl5 fold change: −1.9 fold
Cyp2b10
  ED50 at 24 h: 38.1 mg/kg
Cyp2c55
  ED50 at 24 h: 31.7 mg/kg
Hepatic gene expression [7]; read-out: ED50, Abcc3
  ED50: 2.9 mg/kg
Hepatic gene expression [7]; read-out: ED50, Entpd5
  ED50: 34.2 mg/kg
Hepatic gene expression [7]; read-out: ED50, Nol3
  ED50: 33.9 mg/kg
